From ChEMBL document CHEMBL1132226, “1,2,5-Oxadiazole N-oxide derivatives and related compounds as potential antitrypanosomal drugs: structure-activity relationships” (1999)

Tested on: Trypanosoma cruzi
Assay: (§1) The compound was tested in vitro for antitrypanosomal activity against Trypanosoma cruzi epimastigotes at a dose of 25 uM
Type: functional
Procedure, shortened: (§2)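 T. cruzi Tulahuen 2 epimastigotes were grown at 28 °C in axenic BHI-tryptose medium with 10% fetal calf serum. Inocula came from a 10-day stationary culture, starting at 1 × 10⁶ cells/mL. Compound was added from a DMSO stock before inoculation, with final DMSO ≤0.4%; controls had 0.4% DMSO and no drug. Growth was read as A600 daily. Percent inhibition = {1 − [(Ap − A0p)/(Ac − A0c)]} × 100, using day-5 versus day-0 absorbances. Values are the mean of three experiments.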

Going from `CCCCNC(=O)c1ccc2nonc2c1` to `CCCCCCNC(=O)c1ccc2nonc2c1`, the inhibition at 25 µM rises from 0% to 10%.

Tested on: Trypanosoma cruzi
Assay: In vitro antitrypanosomal activity against Trypanosoma cruzi epimastigotes at dose 25 uM
Type: functional
Procedure, shortened: as §2

First: CCCCNC(=O)N/N=C/c1ccc2no[n+]([O-])c2c1
Second: CCCCCCNC(=O)N/N=C/c1ccc2no[n+]([O-])c2c1
The inhibition at 25 µM of the first is lower: 45% for the first, 55% for the second.

Compared with `CCN(CC)CCCNC(=O)N/N=C/c1ccc2no[n+]([O-])c2c1`, `CN(C)CCCNC(=O)N/N=C/c1ccc2no[n+]([O-])c2c1` is higher in inhibition at 25 µM: 8% for the first, 11% for the second.

First: CCCCCCNC(=O)c1ccc2no[n+]([O-])c2c1
Second: CCCCNC(=O)c1ccc2no[n+]([O-])c2c1
The inhibition at 25 µM of the first is lower: 79% for the first, 90% for the second.

First: O=C(NCCCN1CCCCC1)c1ccc2no[n+]([O-])c2c1
Second: O=C(NCCCN1CCOCC1)c1ccc2no[n+]([O-])c2c1
The inhibition at 25 µM of the first is higher: 45% for the first, 19% for the second.

First: CCCCNC(=O)N/N=C/c1no[n+]([O-])c1C
Second: CCCCCCNC(=O)N/N=C/c1no[n+]([O-])c1C
The inhibition at 25 µM of the first is lower: 0% for the first, 3% for the second.

Compared with `CCN(CC)CCCNC(=O)c1ccc2no[n+]([O-])c2c1`, `CN(C)CCCNC(=O)c1ccc2no[n+]([O-])c2c1` is lower in inhibition at 25 µM: 17% for the first, 15% for the second.

Compared with `CCCCNC(=O)NNCc1ccc2no[n+]([O-])c2c1`, `CCCCNCc1ccc2no[n+]([O-])c2c1` is lower in inhibition at 25 µM: 55% for the first, 21% for the second.

Compared with `CCCCNC(=O)N/N=C/c1ccc2c(c1)[n+]([O-])c(C#N)c(N)[n+]2[O-]`, `CCCCNC(=O)N/N=C/c1ccc2c(c1)[n+]([O-])c(C)c(C)[n+]2[O-]` is lower in inhibition at 25 µM: 17% for the first, 0% for the second.

Compared with `CCCCNC(=O)N/N=C/c1c(C)[n+]([O-])c2ccccc2[n+]1[O-]`, `CCCCNC(=O)N/N=C/c1c(-c2ccccc2)no[n+]1[O-]` is higher in inhibition at 25 µM: 6% for the first, 17% for the second.

`Cc1c(CNCCCN2CCCCC2)no[n+]1[O-]` and `Cc1c(CNCCCN2CCOCC2)no[n+]1[O-]` are the same in inhibition at 25 µM: 0% for the first, 0% for the second.

Compared with `CCCCCCNC(=O)N/N=C/c1c(-c2ccccc2)no[n+]1[O-]`, `CCN(CC)CCCNCc1c(-c2ccccc2)no[n+]1[O-]` is lower in inhibition at 25 µM: 53% for the first, 22% for the second.

Compared with `CCCCNC(=O)N/N=C/c1ccc2nonc2c1`, `CCCCNC(=O)N/N=C/c1ccc2c(c1)[n+]([O-])cc[n+]2[O-]` is higher in inhibition at 25 µM: 0% for the first, 23% for the second.

`[O-][n+]1onc(-c2ccccc2)c1CNCCCN1CCOCC1` gave an inhibition at 25 µM of 38%.

Tested on: Trypanosoma cruzi
Assay: as §1

With `CC1CS(=O)(=O)CCN1/N=C/c1ccc([N+](=O)[O-])o1` (stereo not drawn) [NIFURTIMOX] the inhibition at 25 µM was 100%.
